Compound activity: PubChem BioAssay, several laboratories
A selection: hits, their analogues and other compounds. The true share with any hit is near 4.8%.
NF-kB expr up: activators of NF-kB expression in neurons, primary screen, cell-based, HTS. human neuronal cells, NF-kB reporter expression; active compounds read high. fold change at 12.5 µM. hit rate 1.6% among 190,000. AID 1239, 2008; in the data active means fold change above about 3.3
FLuc inh counter: firefly luciferase enzyme inhibitors, primary screen, artefact control for luciferase-based inhibitor screens, biochemical, luminescence, ATPLite | Luciferin 4-monooxygenase (Photinus pyralis), P08659 | 10 min | inhibition, % at 10 µM | hit rate 1.5% among 200,000 | AID 1006, 2008;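 active means inhibition above about 50% when tested at 10 µM, limit read from the data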
Target sequence (P08659 whole entry, looked up): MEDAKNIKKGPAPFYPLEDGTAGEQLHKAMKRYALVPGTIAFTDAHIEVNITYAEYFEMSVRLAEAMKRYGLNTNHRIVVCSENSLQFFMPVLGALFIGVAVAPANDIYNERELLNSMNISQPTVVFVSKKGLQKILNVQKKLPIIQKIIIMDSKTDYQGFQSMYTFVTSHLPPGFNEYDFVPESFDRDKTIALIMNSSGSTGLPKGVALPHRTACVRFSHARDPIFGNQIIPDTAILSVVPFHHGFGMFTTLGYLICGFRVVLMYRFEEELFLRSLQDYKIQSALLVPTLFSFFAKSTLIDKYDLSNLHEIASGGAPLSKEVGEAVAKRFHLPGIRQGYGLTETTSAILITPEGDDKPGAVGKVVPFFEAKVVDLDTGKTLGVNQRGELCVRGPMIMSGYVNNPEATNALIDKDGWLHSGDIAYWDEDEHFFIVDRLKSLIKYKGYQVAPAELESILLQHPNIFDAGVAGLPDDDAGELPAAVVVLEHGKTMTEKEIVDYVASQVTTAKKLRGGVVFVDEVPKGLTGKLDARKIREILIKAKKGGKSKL
APP transl inh: inhibitors of APP translation via 5'UTR reporter, primary screen, APP 5'UTR luciferase, SH-SY5Y cells. SH-SY5Y APP 5'UTR-luciferase reporter, luminescence. inhibition, % at 2 µM. hit rate 0.82% among 190,000;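 active means inhibition above a set limit, derived from the sample mean plus 3 SD, cut at about 45% in these data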
STAT1 activator: STAT1 signaling activators, primary screen, cell-based, HTS, luciferase reporter | NIH 3T3 STAT1-luciferase reporter, IFN-gamma, luminescence; 100% = IFN-gamma alone, no compound | activation (% of control), % at 5.5 µM | hit rate 2.6% among 200,000 | AID 932, 2007;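 active means activation above the screen-wide mean activation plus 3 SD, cut at about 130% in these data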;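 further: raw ratio to IFN-gamma control signal so 100% means no change and 0% no light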
FLuc act counter: FLuc activators, initial screening, artefact control for FLuc-dependent activation tests, biochemical, ATPlite luminescence. Luciferin 4-monooxygenase (Photinus pyralis), P08659. activation factor at 10 µM. ATPlite luciferase biochemical, 10 min; 0 = ATP-free wells, 1 = DMSO control. 200,000 tested, under 10 active. AID 1027, 2008;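 active means luciferase activation factor, scaled between plate controls, of at least 2 with compound at 10 µM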
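Assay system: Luciferase/luciferin reagent mix; Medium: PBS as buffer for the ATP substrate; Dosing: test compounds dosed from 2 mM stocks in 100% DMSO; Times: 10 min, room temperature; Signal: luminescence from luciferase reaction; Read-out: luciferase activation; Controls: No-ATP low control, compound-free enzyme-plus-ATP high control.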
APP 5'UTR act: activators of APP 5'UTR luciferase reporter, primary screen, SH-SY5Y cells | SH-SY5Y APP 5'UTR luciferase reporter, luminescence; zero percent = DMSO vehicle wells | activation, % at 2 µM | hit rate 1% among 190,000;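 active means activation above a set limit, based on mean plus 3 SD of controls, cut at about 140% in these data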
Active calls of the source: *.

CCn1c(=O)cc(OCC(=O)N2CCCCCC2)c2ccccc21 was read as NF-kB expr up 1, FLuc inh counter 0, APP transl inh 55*, STAT1 activator 100, FLuc act counter 1 and APP 5'UTR act -55.
Screening Cc1ncc(CO)c(/C=N/NC(=S)Nc2ccc(F)cc2)c1O returned NF-kB expr up 0.79, FLuc inh counter -3, APP transl inh 32, STAT1 activator 102, FLuc act counter 1 and APP 5'UTR act -32.
Screening CCCC(=O)Nc1ccc(NC(=O)c2ccccn2)cn1 returned NF-kB expr up 1.9, FLuc inh counter 36, APP transl inh -77, STAT1 activator 141*, FLuc act counter 0.6 and APP 5'UTR act 77.
For COc1cc2c(cc1OC)C(c1ccc3c(c1)OCO3)C1=C(CC(C)(C)CC1=O)N2 (configuration not stated) the results were NF-kB expr up 0.82, FLuc inh counter -2, APP transl inh 3, STAT1 activator 95, FLuc act counter 1 and APP 5'UTR act -3.
Screening CCOC(=O)/C(C#N)=C/Nc1ccccc1OC returned NF-kB expr up 2.5, FLuc inh counter 44, APP transl inh -32, STAT1 activator 145*, FLuc act counter 0.6 and APP 5'UTR act 32.
COC(CNC(=O)c1cccc(-n2c(=S)[nH]c3cc(Cl)ccc3c2=O)c1)OC was read as NF-kB expr up 1, FLuc inh counter 5, APP transl inh -2, STAT1 activator 102, FLuc act counter 1 and APP 5'UTR act 2.
`Cc1cc(C)c(NC(=S)NC(=O)c2ccc(-c3ccccc3)cc2)c(C)c1` gave NF-kB expr up 0.7, FLuc inh counter -5, APP transl inh 1, STAT1 activator 94, FLuc act counter 1.1 and APP 5'UTR act -1.
CN(C(=O)C1CCOC1)c1nnc(-c2ccncc2)s1 (configuration not stated) was read as NF-kB expr up 1, FLuc inh counter -3, APP transl inh -2, STAT1 activator 100, FLuc act counter 1 and APP 5'UTR act 2.
Screening CCOC(=O)c1ccc(NC(=O)Oc2ccccc2)cc1 returned NF-kB expr up 1.3, FLuc inh counter -9, APP transl inh -14, STAT1 activator 106, FLuc act counter 1.1 and APP 5'UTR act 14.
`Cn1cccc1/C=C1/SC(=O)N(CC(=O)N2CCCC2)C1=O` gave NF-kB expr up 1.2, FLuc inh counter -7, APP transl inh -5, STAT1 activator 97, FLuc act counter 1.1 and APP 5'UTR act 5.
Screening Brc1ccc(C=Nc2ccc(Nc3ccccc3)cc2)s1 returned NF-kB expr up 1.6, FLuc inh counter -1, APP transl inh 45*, STAT1 activator 108, FLuc act counter 1 and APP 5'UTR act -45.
For Oc1cc(NCc2cccnc2)ccc1-c1nc2ccccc2o1 the results were NF-kB expr up 2.5, FLuc inh counter 0, APP transl inh -155, STAT1 activator 134*, FLuc act counter 1 and APP 5'UTR act 155*.
Screening Cc1c(Cl)cccc1NC(=O)CCC(=O)NNC(=O)c1ccccc1 returned NF-kB expr up 0.99, FLuc inh counter -6, APP transl inh 2, STAT1 activator 103, FLuc act counter 1.1 and APP 5'UTR act -2.
`CCCCCCSc1nsc(NC(C)=O)n1` gave NF-kB expr up 2.6, FLuc inh counter -9, APP transl inh -26, STAT1 activator 130*, FLuc act counter 1.1 and APP 5'UTR act 26.
`COc1cccc(/C=N/Nc2cc(Cl)nc(C)n2)c1O` gave NF-kB expr up 1.1, FLuc inh counter 54*, APP transl inh -59, STAT1 activator 97, FLuc act counter 0.5 and APP 5'UTR act 59.
Screening COc1ccc(-c2cc(CNC(=O)CN3CCN(C)CC3)on2)cc1 returned NF-kB expr up 1, FLuc inh counter -2, APP transl inh -9, STAT1 activator 79, FLuc act counter 1 and APP 5'UTR act 9.
Screening O=C(CCN1C(=O)S/C(=C\c2cccs2)C1=O)NC1=NCCS1 returned NF-kB expr up 0.89, FLuc inh counter -3, APP transl inh 10, STAT1 activator 107, FLuc act counter 1 and APP 5'UTR act -10.
Cc1ccc(O)c(C2=Nc3ccccc3C2(C)C)c1 was read as NF-kB expr up 1.1, FLuc inh counter 10, APP transl inh -27, STAT1 activator 147*, FLuc act counter 0.9 and APP 5'UTR act 27.
Screening CCN1CCN(C(=O)c2ccc(-c3nc4ccccc4s3)s2)CC1 returned NF-kB expr up 4.2*, FLuc inh counter 34, APP transl inh -131, STAT1 activator 130*, FLuc act counter 0.7 and APP 5'UTR act 131.
Screening Cc1nc(NC(=O)c2cc3c(s2)CCCCC3)sc1C(=O)N(C)C returned NF-kB expr up 2.4, FLuc inh counter -8, APP transl inh -27, STAT1 activator 132*, FLuc act counter 1.1 and APP 5'UTR act 27.
`COc1ccc2nc(SCC(=O)N3CCCCC3)c(C#N)cc2c1` gave NF-kB expr up 1.5, FLuc inh counter 0, APP transl inh -16, STAT1 activator 131*, FLuc act counter 1 and APP 5'UTR act 15.
`c1ccc(-c2noc(-c3cccnc3)n2)nc1` gave NF-kB expr up 1.8, FLuc inh counter 31, APP transl inh -75, STAT1 activator 129*, FLuc act counter 0.7 and APP 5'UTR act 75.
Screening Cc1ccc(CSc2nc3ncccc3[nH]2)cc1 returned NF-kB expr up 3.2, FLuc inh counter 83*, APP transl inh -135, STAT1 activator 107, FLuc act counter 0.2 and APP 5'UTR act 135.
Screening CN(C)c1ccc(/C=N/NC(=O)c2nonc2N)cc1[N+](=O)[O-] returned NF-kB expr up 1, FLuc inh counter 16, APP transl inh 12, STAT1 activator 133*, FLuc act counter 0.8 and APP 5'UTR act -12.
COc1ccc(CNC(=O)c2ccc(C(C)(C)C)cc2)cc1 was read as NF-kB expr up 2.8, FLuc inh counter 3, APP transl inh -37, STAT1 activator 138*, FLuc act counter 1 and APP 5'UTR act 37.
Cc1ccccc1Oc1ccc(Oc2ccccc2C)nn1 was read as NF-kB expr up 2.2, FLuc inh counter 7, APP transl inh -66, STAT1 activator 131*, FLuc act counter 0.9 and APP 5'UTR act 66.
`CCCC(O)(CCC)C(=O)NN(C(=O)CCl)c1ccccc1` gave NF-kB expr up 7.2*, FLuc inh counter -4, APP transl inh 1, STAT1 activator 104, FLuc act counter 1 and APP 5'UTR act -1.
